Data set [1] in a line: Selectivity index, ratio of CC50 for mock-infected human MT4 cells to EC50 for HIV-1 3B infected in human MT4 cells. The format is toxicity, cell-based. As to conditions: mock-infected and infected with HIV-1 3B, read-out: Ratio CC50/EC50. The essentials:
(§1)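 MT-4 cells resuspended at 6 × 10⁵ cells/ml, infected with HIV-1 IIIB, RES056 or HIV-2 ROD at 100-300 CCID50, or mock-infected; test compounds added from 10× stocks. After 5 days, viability read by MTT at 540 and 690 nm, median OD of two or three wells. EC50 = 50% protection from cytopathicity; CC50 = 50% viability loss in mock-infected cells; SI = CC50/EC50.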

The nature of data set [2]: Selectivity index, ratio of CC50 for mock-infected human MT4 cells to EC50 for HIV-2 ROD infected in human MT4 cells. The format is toxicity, cell-based. Particulars: mock-infected and infected with HIV-2 ROD, read-out: Ratio CC50/EC50. The procedure, abridged:
as §1

Data set [3] has as its target Human immunodeficiency virus type 1 reverse transcriptase (Human immunodeficiency virus 1, UniProt Q72547). Put plainly: Inhibition of purified recombinant HIV-1 reverse transcriptase after 1 hr using biotin-labeled dUTP by digoxigenin-peroxidase assay. The essentials:
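Kit-based colorimetric ELISA with recombinant wild-type HIV-1 RT, poly(A)·oligo(dT)15 template/primer, dNTPs including digoxigenin- and biotin-labeled dUTP, in lysis buffer ± inhibitor, incubated 1 h at 37 °C. Product captured on streptavidin, detected with anti-DIG-peroxidase and ABTS, absorbance at 405 nm. Several concentrations tested; % inhibition taken relative to the no-inhibitor sample.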

Data set [4] deals with Human immunodeficiency virus 1. Description: Antiviral activity against HIV-1 RES056 harboring RT K103N/Y181C double mutant infected in human MT4 cells assessed as protection from viral cytopathicity after 5 days by MTT assay. Format: functional, organism-based. Particulars: Human immunodeficiency virus 1, RES056, MT4, 120 h. The essentials:
as §1

The subject of data set [5] is Human immunodeficiency virus 2. Put plainly: Antiviral activity against HIV-2 ROD infected in human MT4 cells assessed as protection from viral cytopathicity after 5 days by MTT assay. Particulars: Human immunodeficiency virus 2, ISOLATE ROD, MT4, 120 h. The format is functional, organism-based. The procedure, abridged: (§2)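 MT-4 cells (6 × 10⁵ cells/ml) infected with HIV-1 IIIB or HIV-2 ROD stock at 100-300 CCID₅₀; compounds added as 10× stocks. After 5 days, viability read by MTT reduction at 540 and 690 nm, using median OD of two or three wells. EC₅₀ is the concentration giving 50% protection from viral cytopathicity.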
On the technique in general: Protection from cytopathic effect is a common read-out in antiviral testing.

The nature of data set [6]: Cytotoxicity against mock-infected human MT4 cells after 5 days by MTT assay. Format: cell-based. The procedure, abridged: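 Mock-infected MT-4 cells (6 × 10⁵ cells/ml) received culture medium in place of virus and were exposed to compounds added as 10× stocks. After 5 days, viability was read by MTT at 540 and 690 nm, using median OD of two or three wells. CC₅₀ is the concentration cutting viability by 50%. '>' marks the highest concentration tested without cytotoxicity.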
A general note: Tetrazolium dyes change colour on reduction, which living cells bring about.

Data set [7] deals with Human immunodeficiency virus 1. Description: Antiviral activity against HIV-1 3B infected in human MT4 cells assessed as protection from viral cytopathicity after 5 days by MTT assay. The format is functional, organism-based. Particulars: Human immunodeficiency virus 1, 3B, MT4, 120 h. The procedure, abridged: as §2
Data set [8] can be described thus: Selectivity index, ratio of CC50 for mock-infected human MT4 cells to EC50 for HIV-1 RES056 harboring RT K103N/Y181C double mutant infected in human MT4 cells. Particulars: read-out: Ratio CC50/EC50. The format is toxicity, cell-based. The essentials: as §1

Some results are limits rather than exact numbers.

For `Cc1cc(C#N)cc(C)c1Oc1cc(Nc2ccc(C#N)cc2)nc2ncnn12`, the selectivity ratio in data set [1] is 182; in data set [2] it was below 1; in data set [8], below 1. Further, the IC50 (usually the concentration at which inhibition is half-maximal) in data set [3] was determined as 0.39 µM. Also, the concentration giving a half-maximal response (EC50) (usually the concentration needed to bring the measured effect to its halfway point) in data set [4] is above 224 µM; in data set [5], above 224 µM; in data set [7] it was 1.2 µM. The cytotoxic concentration (CC50) (as a rule, the concentration at which the toxic effect on the cells reaches its halfway point) at 120 h in data set [6] worked out at 224 µM.

The values above are taken from ChEMBL document CHEMBL3351741, “Fused heterocycles bearing bridgehead nitrogen as potent HIV-1 NNRTIs. Part 2: discovery of novel [1,2,4]Triazolo[1,5-a]pyrimidines using a structure-guided core-refining approach” (Eur J Med Chem, 2014).
